Source: ChEMBL document CHEMBL2311413, “N-cinnamoylated chloroquine analogues as dual-stage antimalarial leads” (J Med Chem, 2013)
pIC50: −log10 of the molar value. Calls of active or inactive are those of the source. The rule behind the calls is not given here.

Assays:
[1] = tested on: Plasmodium falciparum; experiment: Antiplasmodial activity against CQ-resistant Plasmodium falciparum 3D7 blood stage form after 48 hrs by FACSort cytometry; type: functional, organism-based; conditions: 3D7, 48 h
[2] = tested on: Plasmodium falciparum; experiment: Antiplasmodial activity against CQ-resistant Plasmodium falciparum W2 blood stage form after 48 hrs by FACSort cytometry; type: functional, organism-based; conditions: W2, 48 h
[3] = Inhibition of beta-hematin formation at 0.1 to 1 mM after 48 hrs relative to control; type: functional
How it was run: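 Compounds in DMSO, 0.1−1 mM, added in triplicate to hemin chloride in DMSO (5.2 mg/mL). Formation started with 0.2 M acetate buffer pH 4.4, then 37 °C for 48 h. After centrifugation, pellet washed four times with DMSO and dissolved in 0.2 M NaOH, diluted 1:6 in 0.1 M NaOH, absorbance at 405 nm. Water and DMSO as negative controls.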

[4] = tested on: Plasmodium berghei; experiment: Antiplasmodial activity against Plasmodium berghei liver stage form transfected in human Huh-7 cells assessed as cell viability after 48 hrs by luciferase reporter gene assay; type: functional, organism-based; conditions: Huh-7, 48 h
[5] = tested on: Mus musculus; experiment: Toxicity in Plasmodium berghei infected Swiss Webster mouse at 100 mg/kg, ip bid administered for 4 days by Giemsa staining method; type: organism-based; design: dose 100 mg/kg, route intraperitoneal; conditions: in vivo, 96 h
How it was run: (§1)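 Female Swiss Webster mice (n = 5) infected ip with 10^6 P. berghei-infected erythrocytes. Treatment began 2 h later: ip 10, 30 or 100 mg/kg twice daily for 4 days. Chloroquine control at 3, 10 and 30 mg/kg ip twice daily. Daily checks for toxicity and for parasitemia on Giemsa-stained blood smears; survival followed over time.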

[6] = tested on: Plasmodium berghei; experiment: Antimalarial activity against Plasmodium berghei infected in Swiss Webster mouse assessed as increase in survival time at 10 mg/kg, ip bid administered for 4 days by Giemsa staining method relative to untreated control; type: functional
How it was run: (§2)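 Female Swiss Webster mice (n = 5) infected ip with 10^6 P. berghei-infected erythrocytes. Dosing began 2 h later by ip injection twice daily for 4 days; chloroquine control at 3, 10, 30 mg/kg ip twice daily. Mice checked daily for toxicity and parasitemia (Giemsa-stained blood smears). Survival after treatment start compared with untreated controls.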

[7] = tested on: Plasmodium berghei; experiment: Antimalarial activity against Plasmodium berghei infected in Swiss Webster mouse assessed as increase in survival time at 30 mg/kg, ip bid administered for 4 days by Giemsa staining method relative to untreated control; type: functional; how it was run: as §2
[8] = tested on: Mus musculus; experiment: Toxicity in Plasmodium berghei infected Swiss Webster mouse at 10 to 100 mg/kg, ip bid administered for 4 days by Giemsa staining method; type: organism-based; design: dose 10-100 mg/kg, route intraperitoneal; conditions: in vivo, 96 h; how it was run: as §1
[9] = tested on: Plasmodium berghei; experiment: Antimalarial activity against Plasmodium berghei infected in Swiss Webster mouse assessed as increase in survival time at 100 mg/kg, ip bid administered for 4 days by Giemsa staining method relative to untreated control; type: functional; conditions: route intraperitoneal; how it was run: as §2
[10] = tested on: Huh-7; experiment: Cytotoxicity against human HuH7 cells assessed as cell viability by AlamarBlue assay; type: cell-based
How it was run: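 Huh-7 human hepatoma cells grown in RPMI 1640 with 10% FCS, nonessential amino acids, glutamine and 10 mM HEPES pH 7, 37 °C, 5% CO2; 1.2 × 10^4 cells/well seeded the day before. Compound added ~1 h before P. berghei sporozoite infection and renewed at 24 h. Viability read by AlamarBlue per manufacturer's protocol at 48 h post-infection.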

In the case of `C[C@@H]1CC[C@H]2[C@@H](C)C(=O)O[C@@H]3O[C@@]4(C)CC[C@@H]1[C@]32OO4` [ARTEMISININ], the pIC50 [1] was 7.63, the pIC50 [2] was 8.02 and the inhibition [3] was < 50%.
With `O=C(/C=C/c1ccc([N+](=O)[O-])cc1)NCCCNc1ccnc2cc(Cl)ccc12` the pIC50 [1] was 7.28, the pIC50 [2] was 7.63 and the inhibition [3] was 50%.
`O=C(/C=C/c1ccc(Cl)cc1)NCCCCCNc1ccnc2cc(Cl)ccc12` showed a pIC50 [4] of 5.79 and a pIC50 [2] of 7.60.
In the case of `O=C(/C=C/c1ccc(F)cc1)NCCCNc1ccnc2cc(Cl)ccc12`, the pIC50 [1] was 7.32 and the pIC50 [2] was 7.33.
With `COc1cc(NC(C)CCCN)c2ncccc2c1` (stereo not drawn) [PRIMAQUINE] the pIC50 [4] was 5.12.
With `CC(C)c1ccc(/C=C/C(=O)NCCCCN2CCOCC2)cc1` the pIC50 [4] was < 5.00 and the pIC50 [2] was < 5.00.
For `O=C(/C=C/c1ccc(Cl)cc1)NCCCCNc1ccnc2cc(Cl)ccc12`, the Activity [5] was “Toxic”, the Survival ([6]; route intraperitoneal) was 2 days and the Survival ([7]; route intraperitoneal) was 2 days. It also gave a pIC50 [4] of 5.84, a pIC50 [1] of 7.58 and a pIC50 [2] of 7.94. It also gave an inhibition [3] of 50%.
For `O=C(/C=C/c1ccc(Br)cc1)NCCCNc1ccnc2cc(Cl)ccc12`, the pIC50 [1] was 7.30 and the pIC50 [2] was 7.42.
`O=C(/C=C/c1ccccc1[N+](=O)[O-])NCCCCNc1ccnc2cc(Cl)ccc12` showed a pIC50 [4] of 5.96, a pIC50 [1] of 7.24 and a pIC50 [2] of 7.42. For the same compound, the inhibition [3] was 50%.
Compound `O=C(/C=C/c1ccccc1)NCCCCNc1ccnc2cc(Cl)ccc12` has a pIC50 [4] of 5.97, a pIC50 [1] of 7.20 and a pIC50 [2] of 7.33.
For `Nc1ccc(/C=C/C(=O)NCCCCNc2ccnc3cc(Cl)ccc23)cc1`, the pIC50 [1] was 7.11 and the pIC50 [2] was 7.23.
In the case of `COc1ccc(/C=C/C(=O)OCCCCNc2ccnc3cc(Cl)ccc23)cc1`, the pIC50 [4] was 5.19, the pIC50 [2] was 6.91 and the inhibition [3] was 50%.
In the case of `COc1ccc(/C=C/C(=O)NCCCNc2ccnc3cc(Cl)ccc23)cc1`, the pIC50 [4] was 5.40, the pIC50 [1] was 7.31 and the pIC50 [2] was 7.26.
For `O=C(/C=C/c1ccc([N+](=O)[O-])cc1)NCCCCNc1ccnc2cc(Cl)ccc12`, the pIC50 [1] was 7.31, the pIC50 [2] was 7.63 and the inhibition [3] was > 75%.
For `O=C(/C=C/c1ccccc1[N+](=O)[O-])NCCCNc1ccnc2cc(Cl)ccc12`, the pIC50 [1] was 7.19, the pIC50 [2] was 7.28 and the inhibition [3] was 50%.
For `COc1ccc(/C=C/C(=O)NCCCCNc2ccnc3cc(Cl)ccc23)cc1`, the Activity [8] was “Non-toxic”, the Survival [9] was 2 days and the Activity [6] was “inactive”. The Activity [7] was “inactive”, the Activity [10] was “Non-toxic” and the pIC50 [4] was 5.54. The pIC50 [1] was 7.51, the pIC50 [2] was 7.70 and the inhibition [3] was 50%.
With `COc1ccc(/C=C/C(=O)NCCCCNc2ccncc2)cc1` the pIC50 [4] was < 5.00 and the pIC50 [2] was < 5.00.
In the case of `O=C(/C=C/c1cccc([N+](=O)[O-])c1)NCCCNc1ccnc2cc(Cl)ccc12`, the pIC50 [1] was 7.28, the pIC50 [2] was 7.30 and the inhibition [3] was 50%.
Work on `O=C(/C=C/c1ccccc1)NCCCNc1ccnc2cc(Cl)ccc12` yielded a pIC50 [1] of 6.85 and a pIC50 [2] of 7.13.
`O=C(/C=C/c1ccc(F)cc1)NCCCCNc1ccnc2cc(Cl)ccc12` showed a pIC50 [4] of 5.85, a pIC50 [1] of 7.40 and a pIC50 [2] of 7.71. It also gave an inhibition [3] of 50%.
`CC(C)c1ccc(/C=C/C(=O)NCCCNc2ccnc3cc(Cl)ccc23)cc1` gave a pIC50 [1] of 7.30 and a pIC50 [2] of 7.42.
With `COc1ccc(/C=C/C(=O)NCCCC(C)Nc2cc(OC)cc3cccnc23)cc1` (stereo not drawn) the pIC50 [4] was 5.63 and the pIC50 [2] was < 5.00.
For `CN(C)c1ccc(/C=C/C(=O)NCCCCNc2ccnc3cc(Cl)ccc23)cc1`, the pIC50 [2] was 7.59 and the inhibition [3] was 50%.
In the case of `Cc1ccc(/C=C/C(=O)NCCCCNc2ccnc3cc(Cl)ccc23)cc1`, the pIC50 [4] was 5.63, the pIC50 [1] was 7.62 and the pIC50 [2] was 7.77.
With `CC(C)c1ccc(/C=C/C(=O)NCCCCNc2ccnc3cc(Cl)ccc23)cc1` the Activity [5] was “Toxic”, the Activity [6] was “inactive” and the Activity [7] was “inactive”. The pIC50 [4] was 5.60, the pIC50 [1] was 7.81 and the pIC50 [2] was 7.96. For the same compound, the inhibition [3] was 50%.
Compound `O=C(/C=C/c1cccc(F)c1)NCCCNc1ccnc2cc(Cl)ccc12` has a pIC50 [1] of 6.86 and a pIC50 [2] of 7.13.
`O=C(/C=C/c1ccc(Br)cc1)NCCCCNc1ccnc2cc(Cl)ccc12` gave a pIC50 [4] of 5.64, a pIC50 [1] of 7.54 and a pIC50 [2] of 7.74. For the same compound, the inhibition [3] was > 75%.
In the case of `COc1ccc(/C=C/C(=O)NCCCCNc2ccnc3cc(Cl)ccc23)cc1OC`, the Activity [10] was “Non-toxic”, the pIC50 [4] was 5.39 and the pIC50 [2] was 6.96.
For `CC(C)c1ccc(/C=C/C(=O)NCCCCNc2ccnc3ccccc23)cc1`, the pIC50 [2] was 6.94.
In the case of `Nc1ccc(/C=C/C(=O)NCCCNc2ccnc3cc(Cl)ccc23)cc1`, the pIC50 [1] was 6.87 and the pIC50 [2] was 7.10.
`COc1ccc(/C=C/C(=O)NCCCCCNc2ccnc3cc(Cl)ccc23)cc1` gave a pIC50 [4] of 5.64 and a pIC50 [2] of 7.30.
With `CCN(CC)CCCC(C)Nc1ccnc2cc(Cl)ccc12` (stereo not drawn) [CHLOROQUINE] the pIC50 [4] was 4.80 and the inhibition [3] was > 75%.
With `CC(C)c1ccc(/C=C/C(=O)NCCCCCNc2ccnc3cc(Cl)ccc23)cc1` the pIC50 [2] was 7.50 and the inhibition [3] was 50%.
Compound `O=C(/C=C/c1cccc(F)c1)NCCCCNc1ccnc2cc(Cl)ccc12` has a pIC50 [4] of 5.95, a pIC50 [1] of 7.29 and a pIC50 [2] of 7.47. For the same compound, the inhibition [3] was 50%.
Compound `O=C(/C=C/c1ccc(Cl)cc1)NCCCNc1ccnc2cc(Cl)ccc12` has a pIC50 [1] of 7.33, a pIC50 [2] of 7.38 and an inhibition [3] of 50%.
`Cc1ccc(/C=C/C(=O)NCCCNc2ccnc3cc(Cl)ccc23)cc1` showed a pIC50 [1] of 7.25 and a pIC50 [2] of 7.32.
Compound `O=C(/C=C/c1cccc([N+](=O)[O-])c1)NCCCCNc1ccnc2cc(Cl)ccc12` has a pIC50 [1] of 7.38 and a pIC50 [2] of 7.58.
